In ChEMBL document CHEMBL3352313 (J Med Chem, 2014):
Positions count from the first letter of the chain named.

Legend:
[1] = biological target: T1, Muscarinic acetylcholine receptor M4 (Rattus norvegicus, UniProt P08485); assay: Activity at rat muscarinic acetylcholine receptor subtype 4 expressed in CHO cells co-transfected with chimeric Gqi5 by calcium mobilization assay; assay type: functional, cell-based
T1 sequence (P08485 whole entry): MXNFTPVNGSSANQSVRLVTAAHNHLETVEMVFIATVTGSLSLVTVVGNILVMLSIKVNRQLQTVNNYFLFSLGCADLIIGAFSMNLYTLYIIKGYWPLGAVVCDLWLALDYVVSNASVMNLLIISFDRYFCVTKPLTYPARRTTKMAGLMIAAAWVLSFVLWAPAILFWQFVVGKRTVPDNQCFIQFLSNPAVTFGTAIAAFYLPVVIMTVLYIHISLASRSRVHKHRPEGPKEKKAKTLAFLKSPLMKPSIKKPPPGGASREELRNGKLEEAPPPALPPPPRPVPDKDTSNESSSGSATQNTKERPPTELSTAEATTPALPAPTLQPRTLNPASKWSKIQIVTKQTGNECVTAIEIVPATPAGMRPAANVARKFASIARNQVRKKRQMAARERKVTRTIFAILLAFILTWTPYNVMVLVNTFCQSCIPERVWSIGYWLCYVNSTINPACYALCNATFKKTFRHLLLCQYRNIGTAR
In short: (§1)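 Muscarinic subtype selectivity by fluorescence calcium mobilization in highly expressing CHO lines with similar receptor levels; Gi/o-coupled M2 and M4 cells co-transfected with chimeric Gqi5 to couple to Ca2+ mobilization. Read-outs are PAM EC50 and ACh max response. Mean ± SEM of at least three independent determinations.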

[2] = biological target: T2, Muscarinic acetylcholine receptor M1 (Homo sapiens) (UniProt P11229); assay: Activity at human muscarinic acetylcholine receptor subtype 1 expressed in CHO cells by calcium mobilization assay relative to acetylcholine; assay type: functional, cell-based; in short: as §1
T2 sequence (whole entry): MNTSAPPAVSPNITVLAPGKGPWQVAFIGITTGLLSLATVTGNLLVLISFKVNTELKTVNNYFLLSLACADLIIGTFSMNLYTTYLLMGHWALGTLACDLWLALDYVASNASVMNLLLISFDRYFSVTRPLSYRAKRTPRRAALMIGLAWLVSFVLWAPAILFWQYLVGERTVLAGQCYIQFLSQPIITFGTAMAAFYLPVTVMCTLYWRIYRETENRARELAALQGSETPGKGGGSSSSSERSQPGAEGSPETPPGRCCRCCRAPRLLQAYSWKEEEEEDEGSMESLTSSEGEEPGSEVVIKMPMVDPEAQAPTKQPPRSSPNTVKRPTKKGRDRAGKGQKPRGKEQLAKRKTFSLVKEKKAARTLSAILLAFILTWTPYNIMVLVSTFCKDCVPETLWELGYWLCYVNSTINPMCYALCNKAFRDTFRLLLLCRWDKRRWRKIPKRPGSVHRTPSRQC

Rattus norvegicus = assay: Brain to plasma partition coefficient, Kp of the compound in Sprague-Dawley rat 1 mg/kg, iv administered as single dose after 15 mins by LC/MS/MS utilizing electrospray ionization method; assay type: ADME, organism-based; design: dose 1 mg/kg, route intravenous; settings: 0.25 h
In short: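 Male Sprague–Dawley rats (n = 3) dosed 1 mg/kg intravenously. Brain and plasma levels at 15 min after administration give Kp. Kp,uu is the unbound brain-plasma partition coefficient.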

Plasma = assay: Fraction unbound in rat plasma at 5 uM incubated for 4 hrs at 37 degC by equilibrium dialysis based LC/MS/MS analysis; assay type: ADME, cell-free
In short: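 Fraction unbound measured in rat and human plasma and in rat brain homogenate.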

[3] = biological target: T3, Muscarinic acetylcholine receptor M5 (Homo sapiens) (UniProt P08912); assay: Positive allosteric modulator activity at human muscarinic acetylcholine receptor subtype 5 expressed in CHO cell membranes assessed as fold shift in acetylcholine binding affinity by [3H]NMS binding based scintillation counting method
T3 sequence (whole entry): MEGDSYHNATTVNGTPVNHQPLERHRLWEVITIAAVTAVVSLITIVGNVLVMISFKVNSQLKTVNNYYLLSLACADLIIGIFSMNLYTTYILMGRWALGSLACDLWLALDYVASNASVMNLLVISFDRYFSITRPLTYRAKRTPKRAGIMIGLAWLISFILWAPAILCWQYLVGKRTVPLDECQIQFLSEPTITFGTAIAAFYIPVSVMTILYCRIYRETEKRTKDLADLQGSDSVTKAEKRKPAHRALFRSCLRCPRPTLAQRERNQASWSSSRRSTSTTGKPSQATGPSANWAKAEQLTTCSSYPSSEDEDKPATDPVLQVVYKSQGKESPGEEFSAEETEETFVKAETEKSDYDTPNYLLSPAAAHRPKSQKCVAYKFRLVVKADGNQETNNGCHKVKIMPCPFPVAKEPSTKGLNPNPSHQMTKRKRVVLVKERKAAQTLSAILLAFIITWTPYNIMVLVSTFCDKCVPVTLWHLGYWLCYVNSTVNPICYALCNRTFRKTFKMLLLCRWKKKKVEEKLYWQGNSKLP

[4] = Plasma clearance in Sprague-Dawley rat 1 mg/kg, iv administered as single dose by LC/MS/MS utilizing electrospray ionization method; assay type: ADME, organism-based; design: dose 1 mg/kg, route intravenous
[5] = biological target: Muscarinic acetylcholine receptor M3 (Rattus norvegicus, UniProt P08483); assay: Activity at rat muscarinic acetylcholine receptor subtype 3 expressed in CHO cells by calcium mobilization assay; assay type: functional, cell-based; in short: as §1
[6] = biological target: T4, Muscarinic acetylcholine receptor M1 (Rattus norvegicus, UniProt P08482); assay: Activity at rat muscarinic acetylcholine receptor subtype 1 expressed in CHO cells by calcium mobilization assay; assay type: functional, cell-based; in short: as §1
T4 sequence (P08482 whole entry): T2 sequence (whole entry) with A5V, T254S, P309S, R320K, A337G, I413V

Sequence of Muscarinic acetylcholine receptor M3 (P08483 whole entry): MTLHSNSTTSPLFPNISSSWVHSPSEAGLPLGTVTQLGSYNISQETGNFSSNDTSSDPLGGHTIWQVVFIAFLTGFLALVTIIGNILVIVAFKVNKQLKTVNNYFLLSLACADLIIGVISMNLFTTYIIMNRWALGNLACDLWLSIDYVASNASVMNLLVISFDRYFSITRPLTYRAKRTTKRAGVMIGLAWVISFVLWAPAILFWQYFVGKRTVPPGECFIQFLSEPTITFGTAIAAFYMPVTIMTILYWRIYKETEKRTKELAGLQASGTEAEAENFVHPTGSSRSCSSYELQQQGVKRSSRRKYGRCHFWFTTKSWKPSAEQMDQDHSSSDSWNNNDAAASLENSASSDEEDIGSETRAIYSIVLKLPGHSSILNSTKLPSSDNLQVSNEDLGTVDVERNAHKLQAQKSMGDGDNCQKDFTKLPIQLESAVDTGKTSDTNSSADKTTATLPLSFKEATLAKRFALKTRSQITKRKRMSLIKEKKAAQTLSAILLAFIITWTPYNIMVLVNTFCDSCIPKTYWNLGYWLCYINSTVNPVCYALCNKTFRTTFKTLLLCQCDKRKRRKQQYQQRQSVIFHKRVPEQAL

In the case of CCN(Cc1ccccc1C(F)(F)F)C(=O)C1CCN(S(=O)(=O)c2ccc3[nH]ncc3c2)CC1, the EC50 [1] is reported as > 30 µM, the %max [2] is reported as 52% and the Kp (Rattus norvegicus) is reported as 0.36. For the same compound, the Fu (Plasma) was 0.014, the fold change (FC) [3] was 15 and the clearance [4] was 66 mL/min/kg. The EC50 [5] was 3.1 µM and the EC50 [6] was 2000 nM.
